# The source made the active and inactive calls. The calls are words filed in the database; no cut-off is given here. Where a SMILES comes first, the peptide text is derived from it. The star is where a group is joined. Cbz = O=C(OCc1ccccc1)*
# Legend:
# [1] = target: T1, Proteasome Macropain subunit MB1 (Homo sapiens, UniProt P28074); test: Inhibition of chymotrypsin-like activity of 20S proteasome in human SEM cells using Suc-LLVY aminoluciferin as substrate after 2 hrs by proteasome-Glo assay; format: cell-based
# T1 sequence (P28074 whole entry): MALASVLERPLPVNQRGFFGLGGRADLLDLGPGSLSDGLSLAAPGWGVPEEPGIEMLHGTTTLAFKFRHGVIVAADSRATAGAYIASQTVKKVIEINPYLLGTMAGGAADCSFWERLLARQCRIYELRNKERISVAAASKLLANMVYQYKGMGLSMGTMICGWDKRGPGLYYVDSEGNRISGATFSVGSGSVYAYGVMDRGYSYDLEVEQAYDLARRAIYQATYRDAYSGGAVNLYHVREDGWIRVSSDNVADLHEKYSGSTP
# [2] = target: T1, Proteasome Macropain subunit MB1; test: Inhibition of chymotrypsin-like activity of 20S proteasome in human HL60 cells using Suc-LLVY aminoluciferin as substrate after 2 hrs by proteasome-Glo assay; format: cell-based
# [3] = target: T1, Proteasome Macropain subunit MB1; test: Inhibition of chymotrypsin-like activity of 20S proteasome in imatinib-resistant human SUP-B15 cells using Suc-LLVY aminoluciferin as substrate after 2 hrs by proteasome-Glo assay; format: cell-based
# PBMC = test: cells; format: ADME, cell-based; details: Homo sapiens, 72 h
# [4] = target: T2, Protein deacetylase HDAC6 (Homo sapiens) (UniProt Q9UBN7); test: Inhibition of HDAC6 in human SEM cells assessed as increase in acetyl-alpha tubulin expression at 0.1 to 10 uM after 24 hrs by immunoblot assay; format: cell-based
# T2 sequence (whole entry): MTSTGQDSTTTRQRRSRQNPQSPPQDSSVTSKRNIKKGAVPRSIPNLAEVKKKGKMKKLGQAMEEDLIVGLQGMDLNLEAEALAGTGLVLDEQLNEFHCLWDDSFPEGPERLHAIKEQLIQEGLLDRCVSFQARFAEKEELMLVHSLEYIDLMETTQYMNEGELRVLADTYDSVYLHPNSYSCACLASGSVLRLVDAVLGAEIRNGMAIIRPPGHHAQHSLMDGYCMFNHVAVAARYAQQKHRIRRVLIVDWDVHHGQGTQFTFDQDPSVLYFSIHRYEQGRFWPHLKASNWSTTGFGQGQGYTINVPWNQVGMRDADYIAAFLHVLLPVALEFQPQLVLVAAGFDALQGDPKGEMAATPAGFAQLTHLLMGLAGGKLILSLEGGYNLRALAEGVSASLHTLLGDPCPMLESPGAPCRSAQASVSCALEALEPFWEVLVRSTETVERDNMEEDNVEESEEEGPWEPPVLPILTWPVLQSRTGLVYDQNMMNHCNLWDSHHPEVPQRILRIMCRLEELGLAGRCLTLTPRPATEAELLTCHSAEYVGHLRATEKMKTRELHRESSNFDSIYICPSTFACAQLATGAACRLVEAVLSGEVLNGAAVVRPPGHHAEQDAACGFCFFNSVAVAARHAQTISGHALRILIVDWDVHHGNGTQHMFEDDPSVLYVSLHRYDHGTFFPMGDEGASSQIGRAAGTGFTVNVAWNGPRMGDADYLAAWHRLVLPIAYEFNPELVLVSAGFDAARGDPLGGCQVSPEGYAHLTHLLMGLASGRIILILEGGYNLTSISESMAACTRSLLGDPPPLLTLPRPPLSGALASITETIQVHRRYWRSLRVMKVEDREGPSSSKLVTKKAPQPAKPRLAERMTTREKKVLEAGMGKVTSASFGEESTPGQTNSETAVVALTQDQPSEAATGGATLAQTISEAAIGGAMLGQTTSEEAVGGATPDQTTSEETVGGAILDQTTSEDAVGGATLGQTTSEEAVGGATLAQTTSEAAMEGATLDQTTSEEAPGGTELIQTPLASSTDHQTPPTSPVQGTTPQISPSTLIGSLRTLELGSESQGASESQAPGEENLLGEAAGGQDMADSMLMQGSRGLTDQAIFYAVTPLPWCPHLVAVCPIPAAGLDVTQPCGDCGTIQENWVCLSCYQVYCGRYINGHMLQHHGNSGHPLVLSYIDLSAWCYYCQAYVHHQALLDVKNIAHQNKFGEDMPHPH
# How it was run: (§1)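 Cells exposed for 24 h at indicated concentrations; lysates immunoblotted for acetyl-α-tubulin, acetyl-histone H3, PARP, with GAPDH as loading control.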
# [5] = target: T2, Protein deacetylase HDAC6 (Homo sapiens); details: SEM, 0.1 to 10 uM
# [6] = target: T2, Protein deacetylase HDAC6 (Homo sapiens); details: 0.1 to 10 uM
# SEM cells [7] = test: Cytotoxicity against human SEM cells after 72 hrs by CellTiter-Glo luminescent cell viability assay; format: functional, cell-based
# How it was run: (§2)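 Inhibitors dispensed in increasing concentrations (50 nM–25 μM) and cells exposed 72 h. Viability read by ATP-dependent luminescence (CellTiter-Glo). Raw data normalized to controls. IC50 obtained by sigmoid dose–response fit with non-linear regression.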
# HL-60 = test: Cytotoxicity against human HL60 cells after 72 hrs by CellTiter-Glo luminescent cell viability assay; format: functional, cell-based; details: HL-60, 72 h
# [8] = Cytotoxicity against human BCP-ALL cells derived from patient 3 after 72 hrs by CellTiter-Glo luminescent cell viability assay; format: functional, cell-based
# KCL-22 [9] = test: Cytotoxicity against human KCL22 cells after 72 hrs by CellTiter-Glo luminescent cell viability assay; format: functional, cell-based; details: KCL-22, 72 h; how it was run: as §2
# [10] = Cytotoxicity against human BCP-ALL cells derived from patient 4 after 72 hrs by CellTiter-Glo luminescent cell viability assay; format: functional, cell-based
# [11] = target: T2, Protein deacetylase HDAC6 (Homo sapiens); test: Inhibition of HDAC6 in imatinib-resistant human SUP-B15 cells assessed as increase in acetyl-alpha tubulin expression at 0.1 to 10 uM after 24 hrs by immunoblot assay; format: cell-based; how it was run: as §1
# [12] = target: T2, Protein deacetylase HDAC6 (Homo sapiens); test: Inhibition of HDAC6 in human HL60 cells assessed as increase in acetyl-alpha tubulin expression at 0.1 to 10 uM after 24 hrs by immunoblot assay; format: cell-based; how it was run: as §1
# [13] = Cytotoxicity against human RPMI18226 cells after 72 hrs by CellTiter-Glo luminescent cell viability assay; format: functional, cell-based; details: RPMI18226, 72 h
# [14] = Cytotoxicity against human BCP-ALL cells derived from patient 2 after 72 hrs by CellTiter-Glo luminescent cell viability assay; format: functional, cell-based
# How it was run: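 Compounds dispensed digitally at increasing concentrations, 50 nM–25 μM; viability read by CellTiter-Glo luminescence after 72 h. Raw data normalized to controls, IC50 from sigmoid dose curve by non-linear regression. Patient samples: primary cells from newly diagnosed or relapsed patients, cultured in stem cell expansion or mononuclear cell medium.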
# SUP-B15 [15] = test: Cytotoxicity against imatinib-resistant human SUP-B15 cells after 72 hrs by CellTiter-Glo luminescent cell viability assay; format: functional, cell-based; details: SUP-B15, 72 h
# [16] = target: T2, Protein deacetylase HDAC6 (Homo sapiens); details: SEM, 1.6 uM
# SEM cells [17] = test: Antiproliferative activity against human SEM cells at IC50 to 2 times IC50 after 24 to 72 hrs by trypan exclusion method; format: functional, cell-based
# [18] = target: T2, Protein deacetylase HDAC6 (Homo sapiens); test: Inhibition of HDAC6 in human HL60 cells assessed as increase in acetyl-histone H3 expression at 0.1 to 10 uM after 24 hrs by immunoblot assay; format: cell-based; how it was run: as §1
# [19] = target: T2, Protein deacetylase HDAC6 (Homo sapiens); test: Inhibition of HDAC6 in human SEM cells assessed as increase in acetyl-histone H3 expression at 0.1 to 10 uM after 24 hrs by immunoblot assay; format: cell-based; how it was run: as §1
# [20] = Cytotoxicity against human BCP-ALL cells derived from patient 1 after 72 hrs by CellTiter-Glo luminescent cell viability assay; format: functional, cell-based
# [21] = target: T2, Protein deacetylase HDAC6 (Homo sapiens); details: SUP-B15, 0.1 to 10 uM
# [22] = target: T2, Protein deacetylase HDAC6 (Homo sapiens); test: Inhibition of HDAC6 in imatinib-resistant human SUP-B15 cells assessed as increase in acetyl-histone H3 expression at 0.1 to 10 uM after 24 hrs by immunoblot assay; format: cell-based; how it was run: as §1
# KCL-22 [23] = test: Cytotoxicity against imatinib-resistant human KCL22 cells after 72 hrs by CellTiter-Glo luminescent cell viability assay; format: functional, cell-based; details: KCL-22, 72 h; how it was run: as §2
# SEM cells [24] = test: Inhibition of proteasome in human SEM cells assessed as increase in aggresome accumulation at 3 uM after 18 hrs by FACS analysis; format: cell-based
# How it was run: (§3)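 Cells treated 18 h, then stained with a proteostat aggresome dye plus DNA stain. Imaged by fluorescence microscopy (63X objective) or analysed by FACS, with aggresome propensity factor from relative mean fluorescence intensity.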
# SEM cells [25] = test: Inhibition of proteasome in human SEM cells assessed as increase in aggresome accumulation at 3 uM after 18 hrs by fluorescence microscopic method; format: cell-based
# How it was run: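 SEM cells exposed for 18 h, then labeled with a proteostat aggresome detection kit with DNA counterstain per kit guidelines; aggresomes imaged by fluorescence microscopy with a 63X objective.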
# SEM cells [26] = test: Inhibition of proteasome in human SEM cells assessed as increase in cleaved PARP expression at 1 to 100 nM after 24 hrs by immunoblot assay; format: cell-based
# How it was run: (§4)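 Cells treated with compounds for 24 h; lysates immunoblotted for PARP alongside acetyl-α-tubulin, acetyl-histone H3 and GAPDH.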
# SUP-B15 [27] = test: Inhibition of proteasome in imatinib-resistant human SUP-B15 cells assessed as increase in cleaved PARP expression at 1 to 100 nM after 24 hrs by immunoblot assay; format: cell-based; how it was run: as §4
# Homo sapiens = organism: Homo sapiens; test: Inhibition of proteasome in human HL60 cells assessed as increase in cleaved PARP expression at 1 to 100 nM after 24 hrs by immunoblot assay; format: cell-based; how it was run: as §1
# SEM cells [28] = test: Inhibition of proteasome in human SEM cells assessed as increase in aggresome accumulation at 10 nM after 18 hrs by fluorescence microscopic method; format: cell-based; how it was run: as §3
# SEM cells [29] = test: Inhibition of proteasome in human SEM cells assessed as increase in aggresome accumulation at 10 nM after 18 hrs by FACS analysis; format: cell-based; how it was run: as §3
smiles,measurement,setting,value
O=C(CCCCCCC(=O)Nc1ccccc1)NO [VORINOSTAT],IC50,[1],> 25 µM
same,IC50,[2],> 25 µM
same,IC50,[3],> 25 µM
O=C(CCCCCCNC(=O)c1cnc(N(c2ccccc2)c2ccccc2)nc1)NO [RICOLINOSTAT],IC50,PBMC,< 3.6 µM
same,inhibition,[4],Active
same,inhibition,[5],Active
same,inhibition,[6],Active
same,IC50,SEM cells [7],1.61 µM
same,IC50,HL-60,2.36 µM
same,IC50,[8],4.45 µM
same,IC50,KCL-22 [9],3.75 µM
same,IC50,[10],0.54 µM
same,inhibition,[11],Active
same,inhibition,[12],Active
same,IC50,[13],1.97 µM
same,IC50,[14],0.58 µM
same,IC50,SUP-B15 [15],3.54 µM
same,inhibition,[16],Active
same,Activity,SEM cells [17],Active
same,inhibition,[18],Active
same,inhibition,[19],Active
same,IC50,[20],0.29 µM
same,IC50,[1],> 25 µM
same,inhibition,[21],Active
same,IC50,[2],> 25 µM
same,inhibition,[22],Active
same,IC50,[3],> 25 µM
same,IC50,KCL-22 [23],3.38 µM
CC(C)C[C@@H](C=O)NC(=O)[C@H](CC(C)C)NC(=O)[C@H](CC(C)C)NC(=O)OCc1ccccc1 (Cbz-Leu-Leu-Leu-aldehyde),inhibition,SEM cells [24],Active
same,inhibition,SEM cells [25],Active
CC(C)C[C@H](NC(=O)[C@H](Cc1ccccc1)NC(=O)c1cnccn1)B(O)O [BORTEZOMIB],IC50,PBMC,< 0.035 µM
same,inhibition,SEM cells [26],Active
same,inhibition,SUP-B15 [27],Active
same,inhibition,Homo sapiens,Active
same,inhibition,SEM cells [28],Active
same,inhibition,SEM cells [29],Active
